Blank lines part the entries; values can stand above or below the molecule they belong to.
How the values were obtained:
WT mIL-2 = target: T1, WT mIL-2 (Mus musculus, UniProt P04351); assay: NMR titration with line shape analysis; assay type: binding
T1 sequence (P04351 21-169): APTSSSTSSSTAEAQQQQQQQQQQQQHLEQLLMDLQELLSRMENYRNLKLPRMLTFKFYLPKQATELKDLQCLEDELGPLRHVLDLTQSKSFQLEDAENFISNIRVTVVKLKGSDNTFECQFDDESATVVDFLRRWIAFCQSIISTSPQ
Summary of the method: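 Kd derived by line-shape analysis (TITAN) of fast-exchange shifts of the V129γ2 and L133δ2 methyl peaks. Errors propagated from spectral signal-to-noise.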

[1] = target: wild-type mouse interleukin-2 (mouse, UniProt P04351); assay: ITC
[2] = test system: IL-2Rα+ mouse CTLL-2 cells; assay: STAT5 phosphorylation; assay type: cell-based; conditions: IL-2Rα+ CTLL-2 cells
JES6-1 = assay: Isothermal titration calorimetry of mIL-2 into JES6-1; assay type: binding; conditions: ITC

Kd (WT mIL-2): 39400 ± 5500 nM
Molecule: COC(=O)[C@H](Cc1ccc(C#Cc2ccccc2)cc1)NC(=O)C[C@H]1CCCN(C(=N)N)C1 [Ro 26-4550]

Kd [1]: 2 nM | dH [1]: 12.7 kcal⋅mol^−1
B1: JES6-1 anti-mouse IL-2 monoclonal antibody (antibody, V domains shown)
VH: EIQLQQSGPELRRPGSSVKLSCKASGYNITDYLIHWVRHRPEHGLEWIGWIDPEDGETRYAQKFQSKATLTADTSSNAAYMQLSSLTPEDTATYFCARSLDSTYIYPFAYWGQGTLVTVSS
VL: DIVMTQSPFSLAVSEGEMVTINCKSSQSLLSSGNQKNYLAWYQQKPGQSPKLLIYYASTGQSGVPDRFIGSGSGTDFTLTISDVQAEDLADYYCLQHYISPPTFGAGTKLELK
effect of JES6-1 on mIL-2-mediated STAT5 activation [2]: fivefold reduced

Kd (JES6-1; 20 °C, 20 mM phosphate pH 7.2, 150 mM NaCl): 2 nM
B2: WT mIL-2: wild-type mouse interleukin-2 (amino acids 1-149), recombinant, expressed in E. coli (protein, UniProt P04351 21-169, looked up)
Interleukin-2: APTSSSTSSSTAEAQQQQQQQQQQQQHLEQLLMDLQELLSRMENYRNLKLPRMLTFKFYLPKQATELKDLQCLEDELGPLRHVLDLTQSKSFQLEDAENFISNIRVTVVKLKGSDNTFECQFDDESATVVDFLRRWIAFCQSIISTSPQ

decrease in binding affinity relative to WT mIL-2 (JES6-1): 1,000 fold
B3: R52A mIL-2: designed point mutant R52A of mouse IL-2 that eliminates all C-capping interactions (protein)
chain: APTSSSTSSSTAEAQQQQQQQQQQQQHLEQLLMDLQELLSRMENYRNLKLPAMLTFKFYLPKQATELKDLQCLEDELGPLRHVLDLTQSKSFQLEDAENFISNIRVTVVKLKGSDNTFECQFDDESATVVDFLRRWIAFCQSIISTSPQ
effect of JES6-1 on mIL-2-mediated STAT5 activation [2]: independent of JES6-1
